Published values collected from several papers.
Lines come from different studies, so protocols differ.
MMP9 Q279R: Matrix metalloproteinase-9 (MMP9, Homo sapiens, UniProt P14780, Q279R)
EDNRB: Endothelin receptor type B (EDNRB, Homo sapiens, UniProt P24530)
CTSV: Cathepsin L2 (CTSV, Homo sapiens, UniProt O60911)
MAOB: Amine oxidase [flavin-containing] B (MAOB, Homo sapiens, UniProt P27338)
MMP9: Matrix metalloproteinase-9 (MMP9, Homo sapiens, UniProt P14780)

SMILES | target | read-out | mode | method | tested at | inhibition
COc1cc(Nc2ncc(F)c(Nc3ccc4c(n3)NC(=O)C(C)(C)O4)n2)cc(OC)c1OC | Phosphatidylinositol 3-kinase C2 domain-containing subunit gamma (PIK3C2G, Homo sapiens, UniProt O75747) | binding |  | competition with immobilised ligand | 10 µM | 48%
N=C(N)c1ccc2cc(OC(=O)c3ccc(N=C(N)N)cc3)ccc2c1 | MMP9 Q279R | enzyme activity | inhibitor |  | 10 µM | 11%
COc1ccc(S(=O)(=O)N2CCCCC2)cc1C | EDNRB | ligand displacement |  | radioligand | 10 µM | < 30%
COCc1c(-c2cc3cc(C)cc(OC)c3s2)c2c(N)ncnn2c1CN1CCNC(=O)C1 | EDNRB | ligand displacement |  | radioligand | 10 µM | -1%
CCOC(=O)c1ccc(OC(=O)CCCCCNC(=N)N)cc1 | CTSV | enzyme activity | inhibitor |  | 10 µM | 3%
CN1CCN(CCCOc2ccc3occc(=O)c3c2)CC1 | MAOB | enzyme activity | inhibitor | fluorescence | 10 µM | 20%
CN(CCN1CCC(OC(=O)Nc2ccccc2-c2ccccc2)CC1)C(=O)c1ccc(CN2CCC(C(N)=O)CC2)cc1 | MAOB | enzyme activity | inhibitor |  | 1 µM | -2%
Cc1ncc(C)n2nc(/C=C/c3nc(N4CCCC4)cc(N4CCOCC4)n3)nc12 | MMP9 | enzyme activity | inhibitor |  | 10 µM | 12%
CC(C)C[C@H](NC(=O)[C@H]1O[C@@H]1C(=O)O)C(=O)NCCCCN=C(N)N | CTSV | enzyme activity | inhibitor |  | 5 nM | 17%
CN1CCN(CCCCOc2ccc3occc(=O)c3c2)CC1 | MAOB | enzyme activity | inhibitor | fluorescence | 10 µM | 20%
C[C@H](C(=O)N[C@H]1COc2ccccc2[C@@H]1S(C)(=O)=O)c1ccc(F)cc1 | MAOB | enzyme activity | inhibitor |  | 10 µM | 11%
COc1ccc(S(=O)(=O)N(CC(=O)NO)CC(C)C)cc1 | MMP9 Q279R | enzyme activity | inhibitor |  | 0.1 µM | 96%
O=C(Nc1cccnn1)N1CCN([C@@H]2CCOc3cc(C(F)(F)F)ccc32)CC1 | MMP9 | enzyme activity | inhibitor |  | 20 µM | 8%
